From ChEMBL document CHEMBL1151257, “Cytotoxic furanosesterterpenes from a marine sponge Psammocinia sp” (J Nat Prod, 2004)
Values after ≈ are worked out from the molar mass of the structure shown.

What was measured:
SK-MEL-2 = assay: Cytotoxicity against human SK-MEL-2 cells; assay type: functional; settings: read-out: ED50 (the source's name)
XF498 = assay: Cytotoxicity against human XF498 cells; assay type: functional; settings: read-out: ED50 (the source's name)
HCT-15 = assay: Cytotoxicity against human HCT15 cells; assay type: functional; settings: read-out: ED50 (the source's name)
SK-OV-3 = assay: Cytotoxicity against human SKOV3 cells; assay type: functional; settings: read-out: ED50 (the source's name)
A549 = assay: Cytotoxicity against human A549 cells; assay type: functional; settings: read-out: ED50 (the source's name)
Simian virus 40 [1] = assay: Inhibition of SV 40 DNA replication in human HeLa cells at 250 uM; assay type: functional; settings: Betapolyomavirus macacae
How it was run: (§1)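 SV40 DNA replication reaction run at 37 °C for 2 h; replication quantified as acid-insoluble radioactivity.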

Simian virus 40 [2] = assay: Inhibition of SV40 DNA replication in human HeLa cells at 125 uM; assay type: functional; settings: Betapolyomavirus macacae; how it was run: as §1
Simian virus 40 [3] = assay: Inhibition of SV 40 DNA replication in human HeLa cells at 500 uM; assay type: functional; settings: Betapolyomavirus macacae; how it was run: as §1
[4] = Inhibition of DNA polymerase alpha
How it was run: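 DNA polymerase α reaction incubated at 37 °C for 30 min; activity read as acid-insoluble radioactivity.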

IC50 [4] [µM] | SMILES | EC50 (SK-MEL-2) [µg/mL] | EC50 (XF498) [µg/mL] | EC50 (HCT-15) [µg/mL] | EC50 (SK-OV-3) [µg/mL] | EC50 (A549) [µg/mL] | inhibition at 250 µM (Simian virus 40 [1]) [%] | inhibition at 125 µM (Simian virus 40 [2]) [%] | inhibition at 500 µM (Simian virus 40 [3]) [%]
– | CC1=C(O)/C(=C/[C@H](C)CC/C=C(/C)CCC/C(C)=C\CCc2ccoc2)OC1=O | 14.4 (≈ 36.1 µM) | 20.3 (≈ 50.9 µM) | 16 (≈ 40.1 µM) | 14.1 (≈ 35.4 µM) | > 30 | – | – | –
5 | CC1=C(O)/C(=C/[C@H](C)CC/C=C(/C)CC/C=C(\C)CCCc2ccoc2)OC1=O | 5.8 (≈ 14.6 µM) | 8.7 (≈ 21.8 µM) | 11 (≈ 27.6 µM) | 7.5 (≈ 18.8 µM) | 10.5 (≈ 26.3 µM) | 60 | 30 | 100
– | CC1=C(O)/C(=C/[C@H](C)CCC/C(C)=C/CC/C(C)=C/CCc2ccoc2)OC1=O | 19 (≈ 47.7 µM) | 22.1 (≈ 55.5 µM) | 23.5 (≈ 59 µM) | 18.6 (≈ 46.7 µM) | 24.1 (≈ 60.5 µM) | – | – | –
– | COc1cccc2c1C(=O)c1c(O)c3c(c(O)c1C2=O)C[C@@](O)(C(=O)CO)C[C@@H]3O[C@H]1C[C@H](N)[C@H](O)[C@H](C)O1 [DOXORUBICIN] | 0.05 (≈ 0.092 µM) | 0.15 (≈ 0.276 µM) | 0.12 (≈ 0.221 µM) | 0.15 (≈ 0.276 µM) | 0.03 (≈ 0.0552 µM) | – | – | –
– | CC1=C(O)[C@@H](C/C(C)=C/C=C/C(C)CCC/C(C)=C/CCc2ccoc2)OC1=O (some centres undefined) [ISOPALINURIN] | 10.7 (≈ 26.8 µM) | 10 (≈ 25.1 µM) | > 30 | 16.5 (≈ 41.4 µM) | > 30 | – | – | –
– | CC1=C(O)[C@@H](C/C(C)=C/CCC(C)/C=C/C=C(\C)CCCc2ccoc2)OC1=O (some centres undefined) [PALINURIN] | 4.4 (≈ 11 µM) | 5.1 (≈ 12.8 µM) | 5.4 (≈ 13.5 µM) | 10.2 (≈ 25.6 µM) | 5.2 (≈ 13 µM) | – | – | –
– | CC1=C/C(=C/[C@H](C)CCC(=O)/C(C)=C/CC/C(C)=C/CCc2ccoc2)OC1=O [PSAMMOCININ A1] | 7.5 (≈ 18.9 µM) | 28.1 (≈ 70.9 µM) | 20.5 (≈ 51.7 µM) | > 30 | > 30 | – | – | –
– | CC1=C/C(=C/[C@H](C)CCC(=O)C(C)CCC/C(C)=C/CCc2ccoc2)OC1=O (some centres undefined) [PSAMMOCININ A2] | 4.8 (≈ 12 µM) | 10.5 (≈ 26.3 µM) | 11.7 (≈ 29.4 µM) | 12.3 (≈ 30.9 µM) | 7.5 (≈ 18.8 µM) | – | – | –
– | COC1C=C(CC/C=C(\C)CC/C=C(\C)CCCC(C)/C=C2\OC(=O)C(C)=C2O)C(OC)O1 (centres undefined) [PSAMMOCININ B] | 7.5 (≈ 16.3 µM) | 7.8 (≈ 16.9 µM) | 19.2 (≈ 41.7 µM) | 12.6 (≈ 27.4 µM) | 8.2 (≈ 17.8 µM) | – | – | –
